Assay results from different studies.
Protocols differ between the studies behind these lines.
Read-out: metabolic stability
Species: human

Cc1ncc2n1-c1ccc(Cl)cc1C(c1ccccc1F)=NC2 — half-life (hepatocytes): 92.6 min
C[C@]12CC[C@H]3[C@@H](CCC4=CC(=O)CC[C@@]43C)[C@@H]1CC[C@@H]2O — half-life (liver microsomes): 21.7 min
CC(C)CC(=O)OC[C@H]1O[C@@](C#N)(c2ccc3c(N)ncnn23)[C@H](O)[C@@H]1O — half-life (hepatocytes): < 4.36 min
CC(=O)c1c(C)c2cnc(Nc3ccc(C4CCN(CCS(C)(=O)=O)CC4)cn3)nc2n(C2CCCC2)c1=O — half-life (liver S9): 85.6 min
O=c1[nH]c2ccccc2n1C1CCN(CCCC(c2ccc(F)cc2)c2ccc(F)cc2)CC1 — half-life (liver microsomes; 100 ng/mL): 201 min
Cc1[nH]c(C)c(S(=O)(=O)Nc2ccc(S(=O)(=O)F)c(Cl)c2)c1C(=O)N1CCC(F)(F)C1 — half-life (liver microsomes): 22 min
O=c1c2cc(Cl)c(CO)cc2[nH]c(=S)n1Cc1cncnc1 — half-life (liver microsomes; 1 µM, pH 7.4): 71.8 min
Cc1[nH]c(C)c(S(=O)(=O)Nc2ccc(S(F)(F)(F)(F)F)cc2)c1C(=O)N1CCC(F)(F)C1 — half-life (liver microsomes): 26.3 min
CC(c1cncnc1)n1c(=S)[nH]c2ccc(Cl)cc2c1=O (stereo not shown) — half-life (liver microsomes; 1 µM, pH 7.4): > 186 min
C#Cc1nc(C(=O)N2CCC(NC(=O)c3cnc(-c4ccccc4)s3)(c3nc4ccccc4n3C)CC2)cs1 — half-life (liver microsomes): ~20 min
